Measured values of several laboratories.

Structure (SMILES) | test system | setting | half-life
O=C1CCC(N2Cc3cc(NC(=O)c4cccc(F)c4)ccc3C2=O)C(=O)N1 (stereo not shown) | female CD-1 mouse, plasma | intravenous, 3 mg/kg | 1.2 h
CCOc1ccc(N(C)S(=O)(=O)c2cc(Cl)sc2C(=O)Nc2cc(Cl)cc(C(=O)O)c2)cc1OC | male C57BL/6 mouse, brain | intraperitoneal, 10 mg/kg | 0.558 h
C=CS(=O)(=O)c1ccc(Nc2nc(OCC3CCCCC3)c3nc[nH]c3n2)cc1 | male BALB/c mouse, plasma | intravenous, 20 mg/kg, single dose | 5.27 h
COc1cc2c(NC3CCN(CCCC(=O)NCCCCCCCCCCCC(=O)N[C@H](C(=O)N4C[C@H](O)C[C@H]4C(=O)NCc4ccc(-c5scnc5C)cc4)C(C)(C)C)CC3)nc(N3CCC(F)(F)CC3)nc2cc1OCCCN1CCCC1 | male C57BL/6 mouse, plasma | intraperitoneal, 50 mg/kg, single dose | 1.5 h
O=C(ONc1nc2nonc2nc1Nc1ccccc1F)c1ccc(OC(F)(F)F)cc1 | male C57BL/6 mouse, plasma | oral, 10 mg/kg | 0.25 to 0.45 h
CN1CCN(C(=O)[C@H](CCCN[C@@H]2C[C@H]2c2ccc(F)cc2)NC(=O)c2ccc(-n3ccnn3)cc2)CC1 | CD-1 mouse, plasma | intravenous, 3 mg/kg | 5.66 h
CC1=NN(/C(=N/c2nnc(C)s2)Nc2ccc(C)c(C)c2)C(c2cc(F)c(F)c(F)c2)S1 (stereo not shown) | male CD-1 mouse, plasma | intravenous, 1 mg/kg | 1.56 h
COc1cc(C(=O)OCCCN2CCCN(CCCOC(=O)c3cc(OC)c(OC)c(OC)c3)CC2)cc(OC)c1OC | male CD-1 mouse, plasma | subcutaneous | 0.83 h
CC(=O)O[C@@]12CO[C@@H]1C[C@H](O)[C@@]1(C)C(=O)[C@H](O)C3=C(C)[C@@H](OC(=O)[C@H](O)[C@@H](NC(=O)OC(C)(C)C)c4ccccc4)C[C@@](O)([C@@H](OC(=O)c4ccccc4)[C@H]21)C3(C)C | male Kunming mouse, liver | oral, 20 mg/kg | 2.7 h
CCOC(=O)c1cc(Cl)cc(NC(=O)c2sc(Cl)cc2S(=O)(=O)N(C)c2ccc(OCC)c(OC)c2)c1 | male C57BL/6 mouse, brain | intraperitoneal, 10 mg/kg | 2.14 h
CCN1CCN(Cc2ccc(NC(=O)c3ccc(C)c(NC(=O)c4cncc(-c5cccs5)c4)c3)cc2C(F)(F)F)CC1 | mouse, plasma | intraperitoneal, 30 mg/kg, single dose | 2.71 h
Nc1ncn([C@H]2C[C@H](O)[C@@H](CO)O2)c(=O)n1 | female C57BL/6 mouse, plasma | oral, 0.4 mg/kg | 0.91 h
CC(C(=O)Nc1c(F)cccc1F)N1CCN(c2ccccc2)CC1 (stereo not shown) | female C57BL/6 mouse, brain | intraperitoneal, 10 mg/kg | ~0.45 h
